Hits are enriched below; roughly 2.8% of the tested compounds scored in any of these assays.
NPY2 pot ag: potentiates or activates human NPY-Y2 receptor. P49146. cells expressing NPY-Y2, potentiator/agonist read-out. activation, % at 3.6 µM. hit rate 0.45% among 220,000. AID 1359; in the data active means activation above about 27%;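 further: cells stimulated with NPY near EC25 plus isoproterenol at EC100; 0% = vehicle plus submaximal agonist and 100% = vehicle plus saturating agonist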
NPY Y2 blocker: antagonists of human neuropeptide Y receptor Y2 | P49146 | NPY-Y2 expressing cells, antagonist mode | inhibition, % at 2.7 µM | hit rate 0.99% among 140,000 | AID 793; in the data active means inhibition above about 17%;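 further: 0% = vehicle with agonist challenge and 100% = reference antagonist with challenge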
EP2 mod: modulators of human EP2 prostaglandin E2 receptor; P43116; EP2-expressing cells, cAMP HTRF FRET, PGE2 co-stimulation; induction, % at 25 µM; hit rate 0.83% among 260,000;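 active means compounds whose cAMP rise, as percent of the full-agonist control response, exceeds 60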;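 further: rat C6 glioma line stably carrying human EP2 under a CMV promoter; the protocol text gives 20 µM as final concentration; 100% = response of wells given 1 µM PGE2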
EP2 antag: blocks the human prostaglandin E2 receptor EP2. P43116. C6 glioma cells expressing human EP2, cAMP TR-FRET; cells stimulated with saturating PGE2. inhibition, % at 25 µM. hit rate 0.52% among 260,000;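 active means percent inhibition above 40 after rounding to a whole number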;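 further: rat C6 glioma host cells with rolipram phosphodiesterase inhibitor present; the protocol text gives 20 µM as final concentration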
NPY-Y1 antag: antagonists of human neuropeptide Y receptor Y1; P25929; HEK293-CNG Y1 cells, membrane potential fluorescence; NPY at EC95, then isoproterenol; inhibition, % at 3.6 µM; hit rate 1% among 200,000;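 active means inhibition above the campaign mean inhibition of all tested compounds plus 3 SD, cut at about 20% in these data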;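 further: 0% = DMSO wells given NPY plus isoproterenol and 100% = isoproterenol alone without NPY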
Target sequence (P25929 whole entry, looked up): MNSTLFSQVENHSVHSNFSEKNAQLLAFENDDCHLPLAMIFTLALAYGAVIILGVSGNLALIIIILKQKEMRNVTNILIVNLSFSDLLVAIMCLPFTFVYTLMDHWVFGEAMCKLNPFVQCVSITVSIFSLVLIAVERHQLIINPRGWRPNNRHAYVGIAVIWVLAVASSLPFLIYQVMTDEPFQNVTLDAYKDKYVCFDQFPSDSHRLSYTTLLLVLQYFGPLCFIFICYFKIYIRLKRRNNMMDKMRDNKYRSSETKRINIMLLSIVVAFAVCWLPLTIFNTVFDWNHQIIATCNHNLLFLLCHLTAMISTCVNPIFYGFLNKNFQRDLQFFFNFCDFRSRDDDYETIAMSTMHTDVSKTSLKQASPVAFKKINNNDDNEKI
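Material: HEK293 Y1/CNG channel cell line; also added: NPY (25 nM), isoproterenol (1 µM), Ro 20-1724 (25 µM); doses: one concentration, 3.6 µM, in 0.4% DMSO; schedule: compound incubation 1 h at room temperature, readout 45 min post-stimulation; technique: membrane potential fluorescence; measure: fluorescence ratio normalized to % inhibition between controls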
NPY-Y1 PAM-ag: potentiates or activates human NPY-Y1 receptor; activation, % at 3.6 µM; NPY-Y1 expressing cells, potentiator/agonist activation; hit rate 0.37% among 220,000; P25929; in the data active means activation above about 33%, passing the limit was not always enough;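 further: cells stimulated with NPY at EC10 then isoproterenol at EC100; 0% = low agonist plus stimulus and 100% = saturating agonist plus stimulus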
* = called active by the depositor; · = not tested or not shown.

SMILES	NPY2 pot ag	NPY Y2 blocker	EP2 mod	EP2 antag	NPY-Y1 antag	NPY-Y1 PAM-ag
CC(C)(C)c1ccc(CN2C3=NCCCN3c3ccccc32)cc1	-34.7	19.6*	-51.6	22.6	25.4*	-62.7
O=C(O)c1cc([N+](=O)[O-])ccc1C(=O)Nc1ccccc1	4.8	1.4	61.2*	3.9	-4.4	10.9
O=C1OCCN1C(=O)[C@H]1[C@H](c2ccc([N+](=O)[O-])cc2)C(c2cccc(Cl)c2)=NN1c1ccccc1	30.8*	-0.8	-10.4	11.0	-6.6	28.5
Cc1ccc(-c2nnc(SCc3ccc(C#N)cc3)n2Cc2ccco2)cc1	-12.2	20.3*	20.7	11.0	21.3*	0.2
CCc1cccc(CC)c1NC(=O)CSc1nc2cc3c(cc2cc1C#N)OCCO3	·	·	63.4*	32.9	·	·
O=C(COC(=O)[C@H](Cc1ccccc1)NC(=O)c1ccco1)NC(c1ccccc1)c1ccccc1	-5.4	1.5	62.2*	11.1	8.3	-29.3
COc1cc(C(=O)N2C3CCC2CC(O)(c2nccn2C)C3)cc(OC)c1OC (centres undefined)	·	·	-25.4	·	·	·
COc1cc(NS(=O)(=O)c2ccc(NC(=S)NC(=O)c3sc4ccccc4c3Cl)cc2)nc(OC)n1	-1.1	0.6	-3.1	126.3*	3.2	-10.7
Cc1ccn2c(Nc3ccccc3C)c(-c3cccnc3)nc2c1	53.3*	·	23.4	3.3	-0.2	61.2*
CC1CCN(CC(=O)N2c3ccccc3Sc3cc4ccccc4cc32)CC1	·	·	37.0	45.9*	·	·
C[C@H](CCC(=O)O)[C@H]1CC[C@H]2[C@@H]3[C@H](O)C[C@@H]4C[C@H](O)CC[C@]4(C)[C@H]3C[C@H](O)[C@]12C	·	·	·	12.2	·	·
COc1ccc2c(c1)c(CC(=O)Nc1ccccc1OC)c(C)n2C(=O)c1ccc(Cl)cc1	-12.5	18.2*	42.9	13.3	20.2*	-26.9
CC(=O)[C@@]1(O)CCC2C3C=C(Cl)C4=CC(=O)[C@@H]5CC5[C@]4(C)C3CC[C@@]21C (some centres undefined)	·	·	17.4	11.8	·	·
CC1C(=NO)C(C)C(c2ccccc2)NC1c1ccccc1 (centres undefined)	-14.2	4.8	30.0	10.7	-6.1	-0.8
CC1CCC(C(C)C)C(OCC(O)CN2CCOCC2)C1 (centres undefined)	76.3*	4.3	-8.4	-6.1	-6.5	73.8*
Cc1cc(C)c2[nH]c(=O)c(CN(Cc3ccco3)C(c3nnnn3C(C)(C)C)C(C)C)cc2c1 (centres undefined)	·	·	69.6*	14.7	·	·
O=C(Nc1sc2c(c1C(=O)O)CCCCC2)c1ccco1	-5.2	1.3	-3.6	6.9	15.2	-6.8
CCCC(c1nnnn1Cc1ccco1)N(Cc1ccccc1)Cc1cc2c(C)cc(C)cc2[nH]c1=O (centres undefined)	·	·	38.6	9.7	·	·
CCC(C)(C)n1nnnc1C(c1cc2ccc(C)cc2[nH]c1=O)N1CCc2ccccc2C1 (centres undefined)	·	·	-33.5	14.5	·	·
O=C1OCCN1C(=O)[C@H]1[C@H](c2ccc(F)cc2)C(c2ccc(F)cc2)=NN1c1ccccc1	21.4	-2.0	36.6	4.4	-2.9	15.9
CCNCc1cc2c(-c3cccc(F)c3)nn(-c3ccccc3)c2[nH]c1=O	·	·	-20.7	9.9	·	·
COc1cccc(OCC(O)CN2CCOCC2)c1 (centres undefined)	44.8*	1.9	14.7	11.7	-6.1	59.8*
CCOc1ccccc1OCC(O)CNC (centres undefined)	94.1*	-0.1	8.1	8.5	-15.9	105.7*
COc1ccc(Cc2nnc(NC(=O)CCC3CCCCC3)s2)cc1OC	·	·	35.9	8.9	·	·
Cc1cc(C)c2nc(C(F)(F)F)nc(N3CCN(C(=O)c4ccco4)CC3)c2c1	0.5	8.2	38.9	4.1	3.9	4.3
SMILES	NPY2 pot ag	NPY Y2 blocker	EP2 mod	EP2 antag	NPY-Y1 antag	NPY-Y1 PAM-ag
COCCn1c2ccccc2n2c(=O)n(CC(=O)N3C(C)CCCC3C)nc12 (centres undefined)	·	·	-30.2	3.1	·	·
COc1ccc2c(c1)c1c(C)c3cnccc3c(C)c1n2CCCN	·	·	32.2	48.5*	·	·
C=CCN=C1S/C(=C/c2cccc([N+](=O)[O-])c2)C(=O)N1CC=C	-9.2	·	64.2*	8.7	·	-8.3
CCOc1ccc(-c2cc(C(=O)Nc3ccc4c(c3)OCCO4)c3ccccc3n2)cc1	-12.4	7.6	-5.4	8.7	27.4*	-8.0
O=C1C=CC(=O)N1c1ccc(O)cc1	-11.8	·	-55.0	8.1	·	-4.2
Cc1cc(C)c2[nH]c(=O)c(C(c3nnnn3Cc3ccc(F)cc3)N3CCCCCC3)cc2c1 (centres undefined)	·	·	68.7*	13.3	·	·
Cc1cc(Oc2ccc3ccccc3c2)nc(SCC(=O)c2ccccc2)n1	-17.3	40.8*	50.3	10.2	49.8*	-113.8
CCOCc1nnc(NC(=O)c2cccc(F)c2)s1	·	·	17.7	-0.7	·	·
